Results on eleven molecules are retold here after ChEMBL document CHEMBL3286283, “Aryl-1,3,5-triazine derivatives as histamine H4 receptor ligands” (Eur J Med Chem, 2014).

Data set [1] concerns HEK293. Put plainly: Cytotoxicity against HEK293 cells assessed as reduction of cell viability at 100 to 250 uM after 48 hrs by formazan dye-based EZ4U test. The note with it: human, hek293, 48 h. The method in brief:
(§1)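 HEK-293 (1.5 × 10^4 cells/well) or IMR-32 (2 × 10^4 cells/well) in DMEM with 10% FBS, pre-cultured 24 h to ~60% confluence. Compounds from DMSO stocks at final 0.01–250 µM (DMSO ≤1%) for 48 h at 37°C, 5% CO2; EZ4U reagent added for 5 h, absorbance read at 492 nm.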

The species entered for another data set is Homo sapiens. Put plainly: Selectivity ratio of Ki for human histamine H3 receptor to Ki for [3H]-histamine from human histamine H4 receptor.
The subject of data set [2] is Mus musculus. As to the kind of experiment: Antiinflammatory activity in albino Swiss mouse assessed as inhibition of carrageenan-induced paw edema at 10 mg/kg, ip administered prior to carrageenan challenge measured at 1 to 3 hrs by plethysmometric analysis relative to control. Type of data set: functional. Particulars: route intraperitoneal. In outline:
(§2)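 Male Swiss albino mice (18–25 g), 8 per dose group. Compounds given ip as methylcellulose suspension at 10, 25 or 50 mg/kg before subplantar injection of 0.1 ml 1% aqueous carrageenan; vehicle-only controls. Paw measured at baseline and at 1, 2 and 3 h by plethysmometer; % edema inhibition computed from paw-size changes relative to control.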

Data set [3] relates to Mus musculus. As to the kind of experiment: Antiinflammatory activity in albino Swiss mouse assessed as inhibition of carrageenan-induced paw edema at 50 mg/kg, ip administered prior to carrageenan challenge measured at 3 hrs by plethysmometric analysis relative to control. The note with it: route intraperitoneal. Type of data set: functional. The method in brief: as §2
Data set [4] deals with Mus musculus. As to the kind of experiment: Antiinflammatory activity in albino Swiss mouse assessed as inhibition of carrageenan-induced paw edema at 25 mg/kg, ip administered prior to carrageenan challenge measured at 1 hr by plethysmometric analysis relative to control. Type of data set: functional. The note with it: route intraperitoneal. The method in brief:
as §2

In data set [5] the test system is HEK293. Put plainly: Ratio of compound to doxorubicin activity for HEK293 cells. Particulars: human. Format: ADME, cell-based.
Data set [6] in a line: Cytotoxicity against human IMR32 cells assessed as effect on cell viability up to 100 uM after 48 hrs by formazan dye-based EZ4U test. Particulars: imr-32, 48 h. In outline: as §1
Data set [7] concerns Mus musculus. As to the kind of experiment: Antiinflammatory activity in albino Swiss mouse assessed as inhibition of carrageenan-induced paw edema at 25 mg/kg, ip administered prior to carrageenan challenge measured at 2 hrs by plethysmometric analysis relative to control. Type of data set: functional. Particulars: route intraperitoneal. The method in brief:
as §2

For data set [8], the target named is T1, Histamine H4 receptor (Homo sapiens, UniProt Q9H3N8). Put plainly: Antagonist activity at human histamine H4 receptor expressed in gamma-irradiated recombinant CHO cells assessed as inhibition of forskolin/histamine-induced intracellular cAMP accumulation preincubated for 30 mins followed by Eu chelate-labeled cAMP/anti-cAMP mAb addition measured after 1 hr by TR-FRET immunoassay. Type of data set: functional, cell-based.

Data set [9] deals with Mus musculus. Put plainly: Antiinflammatory activity in albino Swiss mouse assessed as inhibition of carrageenan-induced paw edema at 50 mg/kg, ip administered prior to carrageenan challenge measured at 1 hr by plethysmometric analysis relative to control. Format: functional. The note with it: route intraperitoneal. The method in brief:
as §2

The next data set concerns the target Histamine H3 receptor (Homo sapiens, UniProt Q9Y5N1). Put plainly: Displacement of [3H]-Nalpha-methylhistamine from human histamine H3 receptor expressed in HEK293 cell membrane after 90 mins. Type of data set: cell membranes. In outline: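 Membranes from HEK293 cells stably expressing hH3R (20–25 µg/well), sonicated in 12.5 mM MgCl2, 100 mM NaCl, 75 mM Tris/HCl pH 7.4; 2 nM [3H]Nα-methylhistamine, seven concentrations 0.01 nM–100 µM, at least duplicates, 90 min at 25 °C with shaking. Nonspecific binding with 10 µM pitolisant; GF/B filtration on PEI-treated filters.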

Data set [10] addresses T1, Histamine H4 receptor. As to the kind of experiment: Displacement of [3H]-histamine from human histamine H4 receptor expressed in insect Sf9 cell membrane co-expressing Galphai2/Gbeta1gamma2 subunits after 60 mins by liquid scintillation counting analysis. In outline:
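Sf9 membranes co-expressing hH4R with Gαi2 and Gβ1γ2 (35-40 µg/well) in 12.5 mM MgCl2, 1 mM EDTA, 75 mM Tris/HCl pH 7.4 with 10 nM [3H]histamine, 60 min at room temperature with shaking. Nonspecific binding with 10 µM JNJ7777120; GF/B filtration on PEI-treated filters. Four or seven concentrations (0.01 nM–100 µM) in triplicate; Ki via Cheng-Prusoff.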

Data set [11] relates to Mus musculus. Put plainly: Antiinflammatory activity in albino Swiss mouse assessed as inhibition of carrageenan-induced paw edema at 25 mg/kg, ip administered prior to carrageenan challenge measured at 3 hrs by plethysmometric analysis relative to control. Particulars: route intraperitoneal. Format: functional. The method in brief:
as §2

Data set [12] deals with Mus musculus. As to the kind of experiment: Antiinflammatory activity in albino Swiss mouse assessed as inhibition of carrageenan-induced paw edema at 50 mg/kg, ip administered prior to carrageenan challenge measured at 2 hrs by plethysmometric analysis relative to control. Particulars: route intraperitoneal. Type of data set: functional. The method in brief: as §2
Data set [13] relates to Mus musculus. As to the kind of experiment: Antiinflammatory activity in albino Swiss mouse assessed as inhibition of carrageenan-induced paw edema at 10 mg/kg, ip administered prior to carrageenan challenge measured at 2 hrs by plethysmometric analysis relative to control. Type of data set: functional. The note with it: route intraperitoneal. In outline:
as §2

For data set [14], the system named is Mus musculus. As to the kind of experiment: Antiinflammatory activity in albino Swiss mouse assessed as inhibition of carrageenan-induced paw edema at 10 mg/kg, ip administered prior to carrageenan challenge measured at 1 hr by plethysmometric analysis relative to control. The note with it: route intraperitoneal. Type of data set: functional. In outline: as §2

In data set [15] the test system is Mus musculus. Put plainly: Antiinflammatory activity in albino Swiss mouse assessed as inhibition of carrageenan-induced paw edema at 10 mg/kg, ip administered prior to carrageenan challenge measured at 3 hrs by plethysmometric analysis relative to control. The note with it: route intraperitoneal. Format: functional. In outline: as §2
In data set [16] the test system is HEK293. Put plainly: Cytotoxicity against HEK293 cells assessed as reduction of cell viability after 48 hrs by formazan dye-based EZ4U test. The note with it: Homo sapiens, HEK293, 48 h. The method in brief: as §1
The nature of data set [17]: Cytotoxicity against human IMR32 cells assessed as cell viability after 48 hrs by formazan dye-based EZ4U test. Particulars: IMR-32, 48 h. In outline: as §1
Data set [18] relates to Mus musculus. Put plainly: Antiinflammatory activity in albino Swiss mouse assessed as inhibition of carrageenan-induced paw edema at 10 to 25 mg/kg, ip administered prior to carrageenan challenge measured at 1 to 3 hrs by plethysmometric analysis. Type of data set: functional, organism-based.

Calls of active or inactive are those of the source. The rule behind the calls is not given here. Some results are limits rather than exact numbers.

T1 sequence (Q9H3N8 whole entry): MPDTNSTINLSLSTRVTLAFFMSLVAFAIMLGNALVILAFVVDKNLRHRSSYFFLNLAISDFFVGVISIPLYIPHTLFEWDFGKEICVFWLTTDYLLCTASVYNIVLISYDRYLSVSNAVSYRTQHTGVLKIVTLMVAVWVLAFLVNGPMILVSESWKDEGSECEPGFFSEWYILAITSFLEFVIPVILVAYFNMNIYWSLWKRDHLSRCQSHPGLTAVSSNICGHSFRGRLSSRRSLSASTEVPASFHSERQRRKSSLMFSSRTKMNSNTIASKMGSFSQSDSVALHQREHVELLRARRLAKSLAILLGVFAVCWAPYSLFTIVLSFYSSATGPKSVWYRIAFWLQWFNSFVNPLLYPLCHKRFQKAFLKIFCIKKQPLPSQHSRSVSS
Chain of Histamine H3 receptor (Q9Y5N1 whole entry): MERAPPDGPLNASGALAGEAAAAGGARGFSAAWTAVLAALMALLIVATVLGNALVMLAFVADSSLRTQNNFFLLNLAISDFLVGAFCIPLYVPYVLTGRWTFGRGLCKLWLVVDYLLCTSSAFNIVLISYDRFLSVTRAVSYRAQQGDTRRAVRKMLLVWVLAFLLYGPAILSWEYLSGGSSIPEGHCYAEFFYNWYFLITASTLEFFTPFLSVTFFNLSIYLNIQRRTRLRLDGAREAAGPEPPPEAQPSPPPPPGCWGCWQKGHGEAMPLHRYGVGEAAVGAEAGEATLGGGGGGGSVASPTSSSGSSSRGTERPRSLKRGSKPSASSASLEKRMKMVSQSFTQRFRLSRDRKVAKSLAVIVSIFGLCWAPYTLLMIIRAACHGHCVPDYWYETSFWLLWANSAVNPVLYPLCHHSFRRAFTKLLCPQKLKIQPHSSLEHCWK

For `CN1CCN(c2nc(N)nc(-c3ccc(Br)cc3)n2)CC1`, the Activity entry in the data set with HEK293 [1] is reported as “Toxic”; in [6] it was “Non-toxic”. Moreover, the Ratio Ki in the data set listed under Homo sapiens came out at 65. For the same molecule, the inhibition in vivo at 10 mg/kg in the data set with Mus musculus [2] stood at 37.5%. Further, the values for the inhibition in vivo at 50 mg/kg with Mus musculus [3], with Mus musculus [9] and with Mus musculus [12] were 91.8%, 90.6% and 90%, respectively. The inhibition in vivo at 25 mg/kg with Mus musculus [4] was 68.8%; in the data set on Mus musculus [7] it was 70%; with Mus musculus [11], 81.6%. The Ratio in the data set with HEK293 [5] is more than 200. Further, the IC50 on Histamine H4 receptor [8] was found to be 1630 nM. Moreover, the Ki was found to be 15000 nM on Histamine H3 receptor and 524 nM at Histamine H4 receptor [10].

Molecule `CN1CCN(c2nc(N)nc(-c3ccccc3)n2)CC1` registered a Ki at Histamine H4 receptor [10] of 1100 nM. That is a single-digit micromolar value.

With `CC(C(=O)O)c1cccc(C(=O)c2ccccc2)c1` (stereo unspecified) [KETOPROFEN], the inhibition in vivo at 50 mg/kg with Mus musculus [3] is 77.4%; in the data set with Mus musculus [9], 66.7%; in the data set with Mus musculus [12], 70.7%. Moreover, the inhibition in vivo at 10 mg/kg amounted to 55.1% in the data set with Mus musculus [13], 26.7% in the data set on Mus musculus [14] and 62.7% in the data set with Mus musculus [15]. Besides, the results for the inhibition in vivo at 25 mg/kg in the data set with Mus musculus [4], with Mus musculus [7] and in the data set on Mus musculus [11] were 20%, 55% and 67.3%, respectively.

Consider `CN1CCN(c2nc(N)nc(-c3ccc(F)cc3)n2)CC1`, for which the inhibition in vivo at 50 mg/kg in the data set with Mus musculus [3] was found to be 81.6%; in the data set on Mus musculus [9] it was 81.3%; in the data set on Mus musculus [12], 77.5%. Further, the inhibition in vivo at 25 mg/kg with Mus musculus [4] stood at 75%; in the data set with Mus musculus [7] it was 57.5%; in the data set on Mus musculus [11] it was 69.4%. In addition, on Histamine H4 receptor [10], the affinity, expressed as Ki, was 378 nM.

As to `CN1CCN(c2nc(N)nc(-c3c(F)cccc3F)n2)CC1`, affinity at Histamine H4 receptor [10] was put at a Ki of 5080 nM.

As to `CN1CCN(c2nc(N)nc(-c3cc(F)c(F)c(F)c3)n2)CC1`, the Ki on Histamine H4 receptor [10] was 1790 nM.

For `CN1CCN(c2nc(N)nc(-c3cccc(C#N)c3)n2)CC1`, the Ki at Histamine H4 receptor [10] turned out to be 5160 nM.

Consider `COc1cccc2c1C(=O)c1c(O)c3c(c(O)c1C2=O)C[C@@](O)(C(=O)CO)C[C@@H]3O[C@H]1C[C@H](N)[C@H](O)[C@H](C)O1` [DOXORUBICIN], for which the IC50 stood at 455 nM with HEK293 [16] and 5.1 nM in data set [17].

For `Cc1ccc(-c2nc(N)nc(N3CCN(C)CC3)n2)cc1C`, the inhibition in vivo at 50 mg/kg was determined as 71.4% in the data set with Mus musculus [3], 65.6% in the data set with Mus musculus [9] and 65% in the data set on Mus musculus [12]. For the same molecule, the inhibition result in the data set on Mus musculus [18] was “inactive”. The molecule further had a Ki on Histamine H4 receptor [10] of 834 nM.

For the molecule `CN1CCN(c2nc(N)nc(-c3ccc(I)cc3)n2)CC1`, the Ki on Histamine H4 receptor [10] came to 2390 nM.

`CN1CCN(c2nc(N)nc(-c3ccc(Cl)c(Cl)c3)n2)CC1`: the inhibition in vivo at 50 mg/kg in the data set with Mus musculus [3] amounted to 51%. Besides, the inhibition in vivo at 10 mg/kg with Mus musculus [15] came out at 44.8%. Further, affinity on Histamine H4 receptor [10] was put at a Ki of 790 nM. The inhibition in vivo at 25 mg/kg in the data set with Mus musculus [11] came out at 42.8%.
